Screening data from PubChem.
Shown are actives, neighbours in structure and some others; about 27% of the full set was active somewhere.
CYP2C9 inhib: blockers of cytochrome P450 2C9 activity – biochemical, luminescence, ADME assay, primary screen | P11712 | CYP2C9 Supersomes, luciferin-H conversion | inhibition, % at 5 µM | 96,000 tested, 20% active;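 active = blocking of liver enzyme CYP2C9 beyond about 50% at 5 µM, limit read from the data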
CYP2C19 activ: human CYP2C19 activators, primary screen, biochemical, luminescence | Cytochrome P450 2C19 (Homo sapiens), P33261 | recombinant CYP2C19, luciferin-H EGE luminescence; stronger effect = higher value; 0 = fully inhibited enzyme, 1 = untreated enzyme | activation factor at 5 µM | 96,000 tested, under 10 active | AID 1025, 2008;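 active = activation factor of at least 2 at 5 µM in the primary screen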
Cav32 inh: Cav3.2 calcium influx blockers – cell-based, Fluo-4 calcium fluorescence, FDSS, MLSMR library, primary screen; Voltage-dependent T-type calcium channel subunit alpha-1H (Homo sapiens), O95180; Cav3.2-expressing cells; stronger effect = lower value; B-score at 10 µM; 100,000 tested, 4% active;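 active = single-dose well whose peak fluorescence ratio is a statistical outlier from its plate by either plate-standardised score or position-corrected B-score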
CYP2C19 inh: blockers of cytochrome P450 2C19 activity – biochemical, luminescence, ADME assay, primary screen; CYP2C19 Supersomes, luciferin-H EGE luminescence, 30 min; inhibition, % at 5 µM; 96,000 tested, 21% active;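 active = CYP2C19 inhibition above a set limit at 5 µM in the primary screen, cut at about 50% in these data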
CYP2C9 act: human CYP2C9 activators, primary screen, biochemical, luminescence. Cytochrome P450 2C9 (Homo sapiens), P11712. recombinant CYP2C9, luciferin-H conversion; stronger effect = higher value; factor 1 = untreated enzyme, 0 = blocked. activation factor at 5 µM. 96,000 tested, 1.4% active;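 active = activation factor of 2 or more for CYP2C9 at a 5 µM dose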
Rev-RRE block: HIV-1 Rev-RRE binding inhibitors, primary screen, biochemical, FRET, protein-RNA interaction. P05866. Rev peptide-RRE RNA binding. inhibition, % at 8 µM. 97,000 tested, 0.79% active;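 active = inhibition above the screen-wide mean plus 3 SD, cut at about 35% in these data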
Target sequence (P05866 whole entry, looked up): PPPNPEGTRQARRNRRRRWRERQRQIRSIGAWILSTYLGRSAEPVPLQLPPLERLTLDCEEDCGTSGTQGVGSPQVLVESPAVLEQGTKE
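System: Cy5-labelled duplex RRE RNA binding fluorescein-labelled HIV Rev peptide; Signal: fluorescein-to-Cy5 FRET, 480 nm excitation; Also added: labelled Rev peptide; Compound: one concentration, 8 µM nominal; Buffer or medium: HEPES pH 7.5 salt buffer with EDTA; Read-out: % inhibition of FRET ratio versus controls; Schedule: 5 min preincubation and 15 min binding, 25 °C.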
Large screens that a line does not name were inactive.

CCCCn1c(SCn2nnc3ccccc3c2=O)nc2cc(C(=O)OC)ccc2c1=O	none (no result: Cav32 inh, Rev-RRE block)
CC(=O)CC(c1ccc([N+](=O)[O-])cc1)c1c(O)c2ccccc2oc1=O (stereo unspecified)	CYP2C9 inhib 76.3
CS(=O)(=O)N1CCN(c2ccc([N+](=O)[O-])c(NCc3ccccc3)c2)CC1	none (no result: Cav32 inh)
CCCOc1ccc(N2C(=O)C3ON(c4ccccc4)C(CCC)C3C2=O)cc1 (stereo unspecified)	CYP2C9 inhib 52.5
CC(=O)c1cccc(NC(=O)Oc2ccccc2)c1	none (no result: Cav32 inh)
CCS(=O)(=O)Nc1cccc(C2=NN(S(=O)(=O)c3ccccc3)C(c3cccs3)C2)c1 (stereo unspecified)	CYP2C9 inhib 66.9, CYP2C19 inh 50.2
CC(=O)c1cccc(NC(=O)C2C3C=CC(C4CC34)C2C(=O)O)c1 (stereo unspecified)	none
CCOC(=O)C1=C(C)NC(C)=C(C(=O)OCC)C1c1ccc(OC)cc1	CYP2C9 inhib 88, CYP2C19 inh 70 (no result: Cav32 inh)
Cc1cc(C(=O)COc2cccc(-n3cnnn3)c2)c(C)n1-c1ccccc1	CYP2C19 inh 86
COc1ccc(C(=O)CSc2nnc(C3CC3)n2N)cc1	none
CCOC(=O)N1CC=C2C(C#N)=C(N)C(C#N)(C#N)[C@H](c3ccccc3OCC)[C@H]2C1	none
O=c1oc2c(CN3CCOCC3)c(O)ccc2c2c1CCCC2	CYP2C9 act 2 (no result: Rev-RRE block)
CCCN1C(=O)c2ccccc2NC1c1ccc(OC)cc1OC (stereo unspecified)	CYP2C9 inhib 53, CYP2C19 inh 63
CC(NC(=O)c1cccs1)C(c1cccs1)N1CCOCC1 (stereo unspecified)	none (no result: CYP2C9 inhib, CYP2C19 activ, CYP2C19 inh, CYP2C9 act)
Cc1ccc(-c2ccc(/C=N/c3ncn[nH]3)o2)cc1Cl	Cav32 inh -6.7
Cc1ccc(CNC(=O)C(=O)NCCCn2ccnc2)cc1	none (no result: CYP2C9 inhib, CYP2C19 activ, CYP2C19 inh, CYP2C9 act)
O=C(Nc1cccc(C(F)(F)F)c1)c1ccco1	none
Cc1ccc(NC(=O)C(Cc2ccccc2)N2C(=O)C3C4CCC(C4)C3C2=O)cc1Cl (stereo unspecified)	Cav32 inh -5.8
CCOC(=O)c1c(-c2cccs2)csc1NC(=O)CN1CC(C)OC(C)C1 (stereo unspecified)	CYP2C9 inhib 69.0
O=C(Nc1cc(S(=O)(=O)N2CCOCC2)ccc1Cl)C(=O)c1c(-c2ccccc2)cc2ccccn12	CYP2C9 inhib 70
COc1ccc(CC(=O)Nc2nc3ccc(F)cc3s2)cc1S(=O)(=O)N1CCOCC1	CYP2C9 inhib 75, CYP2C19 inh 75
O=S(=O)(Nc1ccc2c(c1)OCCO2)c1cccc2nsnc12	CYP2C19 inh 60 (no result: Cav32 inh)
CC(C)CN1C(=S)SC(C)(C)C1n1oc(=O)n(-c2ccc(Cl)cc2)c1=O (stereo unspecified)	CYP2C9 inhib 88, Cav32 inh -4.1, CYP2C19 inh 66
COC(=O)c1cccc(C23CC4(C2)[C@H](CN(Cc2ccc(-c5ccccc5)cc2)[C@@H]4c2ccccc2)C3c2ccc(C(F)(F)F)cc2)c1 (stereo partly specified)	none (no result: CYP2C9 inhib, CYP2C19 activ, CYP2C19 inh, CYP2C9 act, Rev-RRE block)
O=C(NCC1CCCO1)c1ccc(CS(=O)(=O)Cc2ccc(F)cc2)o1 (stereo unspecified)	none
CC1CN(CC(=O)N2CCc3[nH]c4ccccc4c3C2)CC(C)O1 (stereo unspecified)	none
O=S(=O)(c1ccccc1C(F)(F)F)N1CCOCC1	none
Cc1sc(NC(=O)c2ccco2)c(C(c2cccnc2)N2CCN(C)CC2)c1C (stereo unspecified)	none
O=S(=O)(c1ccccc1)n1ccc(-c2cnc(-c3ccccc3)s2)n1	CYP2C9 inhib 78.5
O=C(O)Cn1nnc(-c2cccs2)n1	none (no result: Cav32 inh)
CSCC[C@H](Nc1ncnc2sc(C)c(C)c12)C(=O)O	CYP2C9 inhib 83
O=S(=O)(NCCSc1ccccc1)c1cccs1	CYP2C19 inh 80.1
CCN1C(=O)C(C(=O)Nc2ccc(OC)cc2)C2CC1(C)Oc1ccccc12 (stereo unspecified)	CYP2C9 inhib 54
COc1ccc(C2(O)CCN(Cc3nnnn3Cc3ccc(C)cc3)CC2)cc1	CYP2C9 inhib 63, CYP2C19 inh 51
O=C1C=C(NCCN2CCOCC2)CC(c2ccccc2)C1 (stereo unspecified)	none (no result: Cav32 inh)
CCc1nnc(NC(=O)CSc2nnc(-c3ccccc3O)n2CC)s1	CYP2C9 inhib 77, CYP2C19 inh 76
CCC(=O)OCCCCCCOc1ccc(C(=O)O)cc1	CYP2C19 inh 63
CSc1nc(Oc2ccc(F)cc2)c2ccccc2n1	none
